Laboratory results as given in ChEMBL document CHEMBL3826920, “Solution-phase microwave assisted parallel synthesis, biological evaluation and in silico docking studies of N,N'-disubstituted thioureas derived from 3-chlorobenzoic acid” (Bioorg Med Chem, 2016).

Experiments:
[1] = tested on: NCI-H157; test: Growth inhibition of human NCI-H157 cells at 100 uM after 48 hrs by SRB assay; type: functional; conditions: NCI-H157, 48 h, read-out: GI
Summary of the method: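 H-157 cells seeded at 10⁴ cells per well and grown at 37 °C under 5% CO₂ to a monolayer within 24 h. Compound added, with a vincristine standard and a cells-plus-media blank, for 48 h. Cells fixed in 50% ice-cold TCA (4 °C, 1 h), washed 5× with PBS, stained with 0.4% w/v SRB in 1% acetic acid (30 min, RT), rinsed, and dye solubilized in 10 mM Tris base. A490 read minus A630 background; triplicate.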

[2] = molecular target: Urease (Canavalia ensiformis, UniProt P07374); test: Inhibition of jack bean urease using urea as substrate assessed as reduction in ammonia production after 30 mins by indophenol method
Summary of the method: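 Compounds were first screened, and those giving at least 50% inhibition went on to dose-response testing. For each, 7–9 serial dilutions were made in assay buffer, and curves were run under the same conditions as the initial screen.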

[3] = molecular target: Urease (Canavalia ensiformis) (UniProt P07374); test: Inhibition of jack bean urease using urea as substrate assessed as reduction in ammonia production at 1 mM after 30 mins by indophenol method
Chain of Urease (Canavalia ensiformis) (P07374 whole entry, looked up): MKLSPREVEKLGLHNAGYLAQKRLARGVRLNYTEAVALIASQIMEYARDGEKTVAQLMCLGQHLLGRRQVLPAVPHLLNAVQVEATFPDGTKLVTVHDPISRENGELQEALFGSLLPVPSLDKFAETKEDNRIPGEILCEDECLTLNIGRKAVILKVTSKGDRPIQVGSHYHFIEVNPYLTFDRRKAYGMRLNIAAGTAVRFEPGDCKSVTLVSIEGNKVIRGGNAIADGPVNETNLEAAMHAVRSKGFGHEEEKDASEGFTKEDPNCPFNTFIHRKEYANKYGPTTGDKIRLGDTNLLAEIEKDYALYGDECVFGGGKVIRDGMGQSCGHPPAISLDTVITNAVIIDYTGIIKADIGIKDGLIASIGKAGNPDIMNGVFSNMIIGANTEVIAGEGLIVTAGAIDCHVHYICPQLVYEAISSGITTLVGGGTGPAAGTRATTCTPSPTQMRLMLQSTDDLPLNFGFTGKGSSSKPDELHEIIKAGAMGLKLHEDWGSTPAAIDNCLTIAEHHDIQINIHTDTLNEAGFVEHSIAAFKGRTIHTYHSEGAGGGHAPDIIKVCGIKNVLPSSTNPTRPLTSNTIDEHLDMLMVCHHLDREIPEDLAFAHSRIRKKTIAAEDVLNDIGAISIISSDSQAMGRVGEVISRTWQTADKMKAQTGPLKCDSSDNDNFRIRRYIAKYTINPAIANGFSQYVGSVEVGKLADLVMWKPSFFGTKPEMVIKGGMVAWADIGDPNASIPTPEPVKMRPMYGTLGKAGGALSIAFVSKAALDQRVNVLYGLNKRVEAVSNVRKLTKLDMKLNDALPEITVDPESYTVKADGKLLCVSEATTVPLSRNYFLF

Chain of Urease (P07374 whole entry): as the sequence (P07374 whole entry, looked up) above

| SMILES | inhibition of growth at 100 µM [1] | IC50 [2] | inhibition [3] |
| --- | --- | --- | --- |
| O=C(NC(=S)Nc1ccc(Cl)cc1)c1cccc(Cl)c1 | 52.6% | 11.7 µM | – |
| O=C(NC(=S)Nc1ccc(Cl)c(Cl)c1)c1cccc(Cl)c1 | 39.4% | – | 36.7% |
| CCCCc1ccc(NC(=S)NC(=O)c2cccc(Cl)c2)cc1 | 47.7% | – | 36.9% |
| O=C(NC(=S)Nc1c(Cl)cc(Cl)cc1Cl)c1cccc(Cl)c1 | 60.9% | 3.64 µM | – |
| O=C(NC(=S)N(C1CCCCC1)C1CCCCC1)c1cccc(Cl)c1 | 47.8% | – | 29.9% |
| O=C(NC(=S)Nc1c(Cl)c(Cl)cc(Cl)c1Cl)c1cccc(Cl)c1 | 45.5% | – | 32.7% |
| O=C(NC(=S)Nc1cc(Cl)ccc1Cl)c1cccc(Cl)c1 | 46.6% | 9.72 µM | – |
| O=C(NC(=S)Nc1ccc(Br)cc1Br)c1cccc(Cl)c1 | 38.2% | 6.32 µM | – |
| O=C(NC(=S)NCc1ccccc1)c1cccc(Cl)c1 | 40.5% | 16.4 µM | – |
| CC[C@]1(O)C[C@H]2CN(CCc3c([nH]c4ccccc34)[C@@](C(=O)OC)(c3cc4c(cc3OC)N(C=O)[C@H]3[C@@](O)(C(=O)OC)[C@H](OC(C)=O)[C@]5(CC)C=CCN6CC[C@]43[C@@H]65)C2)C1 [VINCRISTINE] | 74.6% | – | – |
| O=C(NC(=S)Nc1ccc(Cl)cc1Cl)c1cccc(Cl)c1 | 38.9% | 1.34 µM | – |
| Cc1cc(C)c(NC(=S)NC(=O)c2cccc(Cl)c2)c(C)c1 | 43.7% | 1.23 µM | – |
| O=C(NC(=S)Nc1ccccc1Cl)c1cccc(Cl)c1 | 45.4% | – | 25.7% |
| O=C(NC(=S)Nc1c(Cl)cccc1Cl)c1cccc(Cl)c1 | 42.2% | 5.38 µM | – |
| O=C(NC(=S)Nc1cccc(Cl)c1Cl)c1cccc(Cl)c1 | 50.7% | 1.92 µM | – |
| O=C(NC(=S)Nc1ccccc1)c1cccc(Cl)c1 | 45.2% | 3.24 µM | – |
| CN(C(=S)NC(=O)c1cccc(Cl)c1)c1ccccc1 | 45.1% | 17.5 µM | – |
| COc1ccccc1NC(=S)NC(=O)c1cccc(Cl)c1 | 42.8% | 3.79 µM | – |
| O=C(NC(=S)Nc1ccc(C(F)(F)F)cc1)c1cccc(Cl)c1 | 44.6% | 7.04 µM | – |

| SMILES | inhibition of growth at 100 µM [1] | IC50 [2] | inhibition [3] |
| --- | --- | --- | --- |
| Cc1cccc(NC(=S)NC(=O)c2cccc(Cl)c2)c1C | 41.7% | 4.45 µM | – |
| O=C(NC(=S)Nc1cccc(C(F)(F)F)c1)c1cccc(Cl)c1 | 48.9% | 2.86 µM | – |
| O=C(NC(=S)Nc1ccc(F)cc1)c1cccc(Cl)c1 | – | 2.91 µM | – |
| Cc1ccc(NC(=S)NC(=O)c2cccc(Cl)c2)cc1 | 39.4% | 12.4 µM | – |
| O=C(NC(=S)Nc1ncccn1)c1cccc(Cl)c1 | 57.2% | 2.11 µM | – |
| COc1cccc(NC(=S)NC(=O)c2cccc(Cl)c2)c1 | 42.2% | – | 21.7% |
| O=C(NC(=S)Nc1ccc([N+](=O)[O-])cc1)c1cccc(Cl)c1 | 32.7% | – | 28.1% |
| O=C(NC(=S)Nc1cccc(Br)c1)c1cccc(Cl)c1 | 32.4% | 20.1 µM | – |
| O=C(NC(=S)Nc1ccccc1[N+](=O)[O-])c1cccc(Cl)c1 | 36.4% | 8.59 µM | – |
| CCc1cccc(CC)c1NC(=S)NC(=O)c1cccc(Cl)c1 | 41.2% | 12.6 µM | – |
| O=C(NC(=S)Nc1ccc([N+](=O)[O-])cc1[N+](=O)[O-])c1cccc(Cl)c1 | 36.1% | – | 23.1% |
| O=C(NC(=S)NCc1ccccc1Cl)c1cccc(Cl)c1 | 27.6% | – | 27.4% |
| O=C(NC(=S)Nc1ccccc1C(F)(F)F)c1cccc(Cl)c1 | 36.9% | 5.58 µM | – |
| O=C(NC(=S)NC1CCCCC1)c1cccc(Cl)c1 | 48.5% | 14.3 µM | – |
| O=C(NC(=S)Nc1cccc2ccccc12)c1cccc(Cl)c1 | 42.2% | – | 37.1% |
| O=C(NC(=S)Nc1cccc(Cl)c1)c1cccc(Cl)c1 | 52.9% | – | 29.1% |
| O=C(NC(=S)Nc1cc(Cl)c(Cl)cc1Cl)c1cccc(Cl)c1 | 43.3% | 7.41 µM | – |
| O=C(NC(=S)Nc1cc(Cl)cc(Cl)c1)c1cccc(Cl)c1 | 48.5% | 6.53 µM | – |
| O=C(NC(=S)Nc1nc2ccccc2s1)c1cccc(Cl)c1 | 48.8% | – | 27.9% |
